Measurements as given in publication PMC3042036 (Pharmacological research : the official journal of the …, 2010).

How the values were obtained:
[1] = Plasma and brain compound concentrations after i.p. administration to mice; type: in vivo, mice (B6C3F1); conditions: for Brain drug level / Plasma drug level / B/P (Brain-to-Plasma ratio): mice; for B/P (Brain-to-Plasma ratio): total drug; for concentration at 2 h / Kp at 2 h: 5 mg/kg
Summary of the method: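 Male B6C3F1 mice are dosed i.p. with test compound in DMSO. Brains are sonicated in 10 mM ammonium acetate, pH 5.7 (1:2 w/v). Plasma comes from blood collected with EDTA and spun 10 min at 4500g, 4°C. Each 50 μl aliquot is precipitated with 0.2 ml acetonitrile and spun at 15,000g. Supernatants are quantified by LC-MS/MS.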

brain acetyl-tubulin = assay: Brain acetyl-tubulin ELISA after administration to mice; type: in vivo, mice (B6C3F1); conditions: for Brain acetyl-tubulin relative to vehicle: 16 hours after dosing
Summary of the method: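 Young male B6C3F1 mice (2–3 months) get a single i.p. dose of test compound in DMSO (~40 μl, scaled to body weight), n=3–6 per group. Brain hemispheres are sonicated 1:5 w/v in RIPA with protease inhibitors and trichostatin A. Sandwich ELISA uses 12G10 α-tubulin capture and HRP-acetyl-tubulin detection at 450 nm. Inputs run from 60 to 2.2 ng/μl in duplicate and are fit to the vehicle input curve.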

[2] = test system: optic nerve (ON) acetyl-tubulin; assay: Optic nerve acetyl-tubulin ELISA after administration to mice; type: in vivo, mice (B6C3F1); conditions: 1, 3 and 10 mg/kg i.p., 16 hours after dosing
Summary of the method: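 Male B6C3F1 mice (2–3 months, n=3/treatment) get a single i.p. dose of test compound in DMSO, volume scaled to body weight. Optic nerves are taken 16 hours later and sonicated 1:5 w/v in RIPA with inhibitors. Acetyl-tubulin is measured by α-tubulin-capture/HRP-acetyl-tubulin ELISA at 450 nm, using duplicate serial inputs. Values are read off a vehicle-control input curve and normalized to vehicle mice.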

[3] = biological target: T1, Pgp (human MDR1) in MDCK-MDR cells (Homo sapiens, UniProt P08183); assay: MDCK-MDR bi-directional permeability assay; conditions: 5 μM test compound; for Papp (A-B) / Papp (B-A): pH 7.4
T1 sequence (P08183 whole entry): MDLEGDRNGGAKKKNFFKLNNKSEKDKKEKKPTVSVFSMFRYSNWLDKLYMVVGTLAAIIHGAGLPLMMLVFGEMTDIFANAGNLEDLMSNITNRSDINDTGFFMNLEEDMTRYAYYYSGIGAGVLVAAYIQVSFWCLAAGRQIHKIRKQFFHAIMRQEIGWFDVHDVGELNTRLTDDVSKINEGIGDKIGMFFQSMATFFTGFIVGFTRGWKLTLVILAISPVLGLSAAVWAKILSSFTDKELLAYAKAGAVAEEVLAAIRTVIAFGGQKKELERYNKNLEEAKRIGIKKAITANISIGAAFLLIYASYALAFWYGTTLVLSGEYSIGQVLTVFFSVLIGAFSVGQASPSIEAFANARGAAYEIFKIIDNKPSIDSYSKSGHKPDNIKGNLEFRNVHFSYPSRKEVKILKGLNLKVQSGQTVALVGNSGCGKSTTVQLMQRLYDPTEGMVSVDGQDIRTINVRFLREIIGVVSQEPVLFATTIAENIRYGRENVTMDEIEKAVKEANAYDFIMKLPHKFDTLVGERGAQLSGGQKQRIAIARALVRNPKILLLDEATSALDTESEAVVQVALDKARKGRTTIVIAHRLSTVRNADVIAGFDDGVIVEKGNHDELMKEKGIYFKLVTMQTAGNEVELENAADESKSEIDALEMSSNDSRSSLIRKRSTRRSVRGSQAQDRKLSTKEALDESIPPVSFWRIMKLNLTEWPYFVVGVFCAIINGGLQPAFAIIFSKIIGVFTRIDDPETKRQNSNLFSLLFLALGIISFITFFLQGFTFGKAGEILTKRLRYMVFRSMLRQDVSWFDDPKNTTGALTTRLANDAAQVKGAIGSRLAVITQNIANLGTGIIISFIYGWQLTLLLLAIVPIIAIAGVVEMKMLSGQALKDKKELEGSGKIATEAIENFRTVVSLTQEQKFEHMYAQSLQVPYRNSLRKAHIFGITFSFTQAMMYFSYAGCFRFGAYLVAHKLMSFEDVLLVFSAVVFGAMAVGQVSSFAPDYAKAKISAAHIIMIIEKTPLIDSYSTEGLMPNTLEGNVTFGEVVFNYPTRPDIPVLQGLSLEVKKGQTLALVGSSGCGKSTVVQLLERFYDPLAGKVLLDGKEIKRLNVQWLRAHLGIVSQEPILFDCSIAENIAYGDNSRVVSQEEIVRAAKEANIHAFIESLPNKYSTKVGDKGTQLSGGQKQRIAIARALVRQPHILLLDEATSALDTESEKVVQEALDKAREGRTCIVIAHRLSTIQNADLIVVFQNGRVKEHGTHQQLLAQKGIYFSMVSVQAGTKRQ

[4] = test system: Tg mice that express human tau; conditions: cited from earlier work
[5] = test system: acetyl-tubulin in PC12 cells; assay: Acetyl-tubulin levels in PC12 cells; type: cell-based; conditions: 24 hours treatment, increasing concentrations
P-gp (human MDR1) = P-gp (human MDR1) (Homo sapiens, UniProt P08183); assay: MDCK-MDR bi-directional permeability assay; conditions: dog, MDCK-MDR1, pH 7.4
P-gp (human MDR1), sequence (P08183 whole entry): as above

[6] = biological target: T1, Pgp (human MDR1) in MDCK-MDR cells; assay: Inhibition of Pgp-mediated transport of digoxin in MDCK-MDR cells; conditions: 10 μM digoxin + 5 μM test compound
[7] = male, B6C3F1, mouse, plasma, ip
[8] = male, B6C3F1, mouse, brain, ip, 10 mg/kg
[9] = male, B6C3F1, mouse, brain/plasma, ip
[10] = male, B6C3F1, mouse, brain, intraperitoneal, 3 mg/kg

concentration at 2 h ([1]; male, B6C3F1, mouse, brain, ip)	concentration at 2 h [1, 7]	SMILES	Brain drug level ([1]; i.p. 5 mg/kg, 2 hours)	Plasma drug level ([1]; i.p. 5 mg/kg, 2 hours)	B/P (Brain-to-Plasma ratio) ([1]; i.p. 5 mg/kg, 2 hours)	Brain drug level ([1]; i.p. 10 mg/kg, 24 hours)	Plasma drug level ([1]; i.p. 10 mg/kg, 24 hours)	ON acetyl-tubulin relative to vehicle (in words) [2]	Papp (A-B) [3]	Papp (B-A) [3]	concentration at 24 h [1, 8]	Kp at 2 h [1, 9]	other results
		C/C1=C/C[C@@H](/C(C)=C/c2csc(CO)n2)OC(=O)C[C@H](O)C(C)(C)C(=O)[C@H](C)[C@@H](O)[C@@H](C)CCC1 [CNDR-89, 12,13-desoxy-epothilone F]	24 ng/g	6.8 ng/mL	3.5	13 ng/g	BLD	only resulted in an increase of the stabilized MT biomarker at 10 mg/kg	2.3 10^−6 cm/s	63 10^−6 cm/s			Brain acetyl-tubulin relative to vehicle (brain acetyl-tubulin; 3 mg/kg i.p.): increase of acetyl-tubulin relative to vehicle; Brain acetyl-tubulin relative to vehicle (brain acetyl-tubulin; 10 mg/kg i.p.): no effect
85 ng/g	1290 ng/mL	CC(=O)O[C@H]1C(=O)[C@@]2(C)[C@H]([C@H](OC(=O)c3ccccc3)[C@]3(O)C[C@H](OC(=O)[C@H](O)[C@@H](NC(=O)c4ccccc4)c4ccccc4)C(C)=C1C3(C)C)[C@]1(OC(C)=O)CO[C@@H]1C[C@@H]2O [Paclitaxel, reference compound]			0.07								Effect in Tg mice that over-express human tau ([4]; drug absorption at peripheral neuromuscular junctions): increased MT density and marked improvement in motor function
		C/C1=C/C[C@@H](/C(C)=C/c2csc(CO)n2)OC(=O)C[C@H](O)C(C)(C)C(=O)[C@H](C)[C@@H](O)[C@@H](C)/C=C/C1 [CNDR-88]	30 ng/g	12 ng/mL	2.6	45 ng/g	6.1 ng/mL	neither CNDR-86 nor CNDR-88 elicited a change at any dose	0.8 10^−6 cm/s	58.6 10^−6 cm/s			B/P (Brain-to-Plasma ratio) ([1]; i.p. 10 mg/kg, 24 hours): 7.3
142 ng/g	319 ng/mL	C/C(=C\c1csc(C)n1)[C@@H]1C[C@@H]2O[C@]2(C)CCC[C@H](C)[C@H](O)[C@@H](C)C(=O)C(C)(C)[C@@H](O)CC(=O)N1 [CNDR-90, ixabepilone, reference compound]									107 ng/g	0.4	Kp at 24 h ([1]; male, B6C3F1, mouse, brain/plasma, ip, 10 mg/kg): 2.6; concentration at 24 h ([1]; male, B6C3F1, mouse, plasma, ip, 10 mg/kg): 41 ng/mL

SMILES	concentration at 2 h ([1]; male, B6C3F1, mouse, brain, ip)	concentration at 2 h [1, 7]	Brain drug level ([1]; i.p. 5 mg/kg, 2 hours)	Plasma drug level ([1]; i.p. 5 mg/kg, 2 hours)	B/P (Brain-to-Plasma ratio) ([1]; i.p. 5 mg/kg, 2 hours)	Brain drug level ([1]; i.p. 10 mg/kg, 24 hours)	Plasma drug level ([1]; i.p. 10 mg/kg, 24 hours)	ON acetyl-tubulin relative to vehicle (in words) [2]	Papp (A-B) [3]	Papp (B-A) [3]	concentration at 24 h [1, 8]	Kp at 2 h [1, 9]	other results
C/C1=C/C[C@@H](/C(C)=C/c2csc(C)n2)OC(=O)C[C@H](O)C(C)(C)C(=O)[C@H](C)[C@@H](O)[C@@H](C)CCC1 [CNDR-66, Epothilone D]	109 ng/g	14 ng/mL					BLD	elevation of acetyl-tubulin at all doses			64 ng/g	7.6	Brain elimination half-life compared with plasma ([1]; full pharmacokinetic analysis, data not shown): far exceeded that observed in the plasma; concentration at 7 days [1, 10]: 8.3 ng/g; concentration at 10 days [1, 10]: 1.8 ng/g; Amount of acetyl-tubulin in PC12 cells [5]: significant concentration-dependent increase; Brain acetyl-tubulin levels (brain acetyl-tubulin; single 1 mg/kg, 7 days after dosing): significant increase of brain acetyl-tubulin; Brain acetyl-tubulin levels (brain acetyl-tubulin; single 3 mg/kg, 6 and 10 days after dosing): increased acetyl-tubulin levels; Brain acetyl-tubulin levels (brain acetyl-tubulin; single 3 mg/kg, 7 days after dosing): increase of acetyl-tubulin; Brain acetyl-tubulin levels (brain acetyl-tubulin; single 3 mg/kg, 14 days after dosing): statistically insignificant change; Brain acetyl-tubulin levels (brain acetyl-tubulin; single 6 mg/kg, 7 days after dosing, compared with 3 mg/kg): not further increased; Effect in Tg mice that express mutant human tau [4]: improve CNS axonal integrity, MT density and cognitive performance; Papp A→B at 2 h, 5 µM (P-gp (human MDR1)): 30 ×10⁻⁶ cm/s; Papp B→A at 2 h, 5 µM (P-gp (human MDR1)): 46.8 ×10⁻⁶ cm/s; efflux ratio at 2 h, 5 µM (P-gp (human MDR1)): 1.6; Efflux Ratio (B-A)/(A-B) [3]: near unity; Inhibition of Pgp transport of digoxin (in words) [6]: potent inhibitor of Pgp transport
